Experimental data pooled from the literature.
CES1: Liver carboxylesterase 1 (CES1, Homo sapiens, UniProt P23141)
tlpQ: tlpQ (Pseudomonas aeruginosa, UniProt Q9I0I4)
gag-pol protease: Gag-Pol polyprotein, protease (gag-pol, Human immunodeficiency virus type 1 group M subtype B, UniProt P04585)
F2: Prothrombin (F2, Homo sapiens, UniProt P00734)
KCNH2: Voltage-gated inwardly rectifying potassium channel KCNH2 (KCNH2, Homo sapiens, UniProt Q12809)

SMILES | target | test | setting | measurement | value
CCOC(=O)c1ccc(OC(=O)CCCCCN=C(N)N)cc1 | Kallikrein-14 (Homo sapiens, UniProt Q9P0G3) | enzyme activity, inhibitor | – | IC50 | 0.641 µM
COc1c2c(cc3c1-c1c(cc4c(c1OC)OCO4)C[C@H](C)[C@H](C)C3)OCO2 | CES1 | enzyme activity, inhibitor | – | Ki | 0.0898 µM
NC[C@H](O)c1ccc(O)c(O)c1 | tlpQ | binding, ITC | – | Kd | > 1000 µM
COc1ccc(S(=O)(=O)N(CC(C)C)C[C@@H](O)[C@H](Cc2ccccc2)NC(=O)O[C@@H]2CCC[C@@]23CCO[C@@H](c2ccccc2)C3)cc1 | gag-pol protease | enzyme activity, inhibitor | – | Ki | 0.051 µM
N=C(N)NCCC[C@H](NC(=O)[C@H](Cc1ccccc1)NC(=O)[C@H](CCC(N)=O)NC(=O)OCc1ccccc1)C(=O)c1nccs1 | F2 | cell-free assay | – | Ki | 0.994 µM
COc1ccc(S(=O)(=O)N(CC(C)C)C[C@@H](O)[C@H](Cc2ccccc2)NC(=O)O[C@H]2CCC[C@@]23CCO[C@@H](c2cc(OC)cc(OC)c2)C3)cc1 | gag-pol protease | enzyme activity, inhibitor | – | Ki | 0.0026 µM
C=CCc1ccc(O)c(-c2cc(CC=C)ccc2O)c1 | CES1 | enzyme activity, inhibitor | – | Ki | 0.094 µM
O=c1c2cc(Cl)c(CO)cc2[nH]c(=S)n1Cc1cccnc1 | KCNH2 | ion current, inhibitor, patch clamp | pH 7.4 | IC50 | > 10 µM
CC(=O)c1c(C)c2cnc(Nc3ccc(C4CCN(CCS(C)(=O)=O)CC4)cn3)nc2n(C2CCCC2)c1=O | KCNH2 | ion current, inhibitor | – | IC50 | > 30 µM
COc1cc2c(cc1OC)CN(CCc1ccc(NC(=O)c3cccc4c(=O)c5cccc(OC)c5[nH]c34)cc1)CC2 | 5-hydroxytryptamine receptor 1B (HTR1B, Homo sapiens, UniProt P28222) | cell-free assay | – | Ki | > 10 µM
COc1ccc(S(=O)(=O)N(CC(C)C)C[C@@H](O)[C@H](Cc2ccccc2)NC(=O)O[C@@H]2CCC[C@@]23CCO[C@@H](c2cccc(OC)c2)C3)cc1 | gag-pol protease | enzyme activity, inhibitor | – | Ki | 1.14 µM
CC1=C(O)C(=O)C=C2C1=CC=C1[C@@]2(C)CC[C@@]2(C)[C@@H]3C[C@](C)(C(=O)O)CC[C@]3(C)CC[C@]12C | Aldo-keto reductase family 1 member B10 (AKR1B10, Homo sapiens, UniProt O60218) | binding, BLI | – | Kd | 2.41 µM
CS(=O)(=O)N[C@@H](CCC(N)=O)C(=O)N[C@@H](Cc1ccccc1)C(=O)N[C@@H](CCCNC(=N)N)C(=O)c1nccs1 | F2 | cell-free assay | – | Ki | > 10 µM
COc1ccc(S(=O)(=O)N(CC(C)C)C[C@@H](O)[C@H](Cc2ccccc2)NC(=O)O[C@H]2CCC[C@]23CCO[C@H](c2ccccc2OC)C3)cc1 | gag-pol protease | enzyme activity, inhibitor | – | Ki | 0.00022 µM
NCCCCNCCCN | tlpQ | binding, ITC | – | Kd | 0.12 µM
